Measurements reported in ChEMBL document CHEMBL1250465, “A new metabotropic glutamate receptor agonist with in vivo anti-allodynic activity” (Bioorg Med Chem, 2010).
Activity calls are given as the source filed them.

Legend:
[1] = Displacement of [3H]AMPA from AMPA receptor in Sprague-Dawley rat brain synaptic membranes after 30 mins; type: cell membranes, Membrane
Outline: (§1)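 Adult male Sprague-Dawley rat cortex synaptic membranes, washed four times in ice-cold pH 7.4 buffer at about 0.4–0.5 mg protein/mL. AMPA: 5 nM [3H]AMPA in 30 mM Tris-HCl/2.5 mM CaCl2 with 100 mM KSCN. Kainate: 5 nM [3H]KAIN in 50 mM Tris-HCl. NMDA: 2 nM [3H]CGP39653 in 50 mM Tris-HCl/2.5 mM CaCl2. Nonspecific binding set with 1 mM (S)-Glu.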

Glutamate NMDA receptor = assay: Displacement of [3H]CGP39653 from NMDA receptor in Sprague-Dawley rat brain synaptic membranes after 60 mins; type: cell membranes, Membrane; outline: as §1
[2] = target: Metabotropic glutamate receptor 4 (Homo sapiens, UniProt Q14833); assay: Agonist activity at mGlu4 receptor expressed in CHO cells assessed as inhibition of forskolin-induced increase of cAMP level; type: functional, cell-based
Sequence of Metabotropic glutamate receptor 4 (Q14833 whole entry): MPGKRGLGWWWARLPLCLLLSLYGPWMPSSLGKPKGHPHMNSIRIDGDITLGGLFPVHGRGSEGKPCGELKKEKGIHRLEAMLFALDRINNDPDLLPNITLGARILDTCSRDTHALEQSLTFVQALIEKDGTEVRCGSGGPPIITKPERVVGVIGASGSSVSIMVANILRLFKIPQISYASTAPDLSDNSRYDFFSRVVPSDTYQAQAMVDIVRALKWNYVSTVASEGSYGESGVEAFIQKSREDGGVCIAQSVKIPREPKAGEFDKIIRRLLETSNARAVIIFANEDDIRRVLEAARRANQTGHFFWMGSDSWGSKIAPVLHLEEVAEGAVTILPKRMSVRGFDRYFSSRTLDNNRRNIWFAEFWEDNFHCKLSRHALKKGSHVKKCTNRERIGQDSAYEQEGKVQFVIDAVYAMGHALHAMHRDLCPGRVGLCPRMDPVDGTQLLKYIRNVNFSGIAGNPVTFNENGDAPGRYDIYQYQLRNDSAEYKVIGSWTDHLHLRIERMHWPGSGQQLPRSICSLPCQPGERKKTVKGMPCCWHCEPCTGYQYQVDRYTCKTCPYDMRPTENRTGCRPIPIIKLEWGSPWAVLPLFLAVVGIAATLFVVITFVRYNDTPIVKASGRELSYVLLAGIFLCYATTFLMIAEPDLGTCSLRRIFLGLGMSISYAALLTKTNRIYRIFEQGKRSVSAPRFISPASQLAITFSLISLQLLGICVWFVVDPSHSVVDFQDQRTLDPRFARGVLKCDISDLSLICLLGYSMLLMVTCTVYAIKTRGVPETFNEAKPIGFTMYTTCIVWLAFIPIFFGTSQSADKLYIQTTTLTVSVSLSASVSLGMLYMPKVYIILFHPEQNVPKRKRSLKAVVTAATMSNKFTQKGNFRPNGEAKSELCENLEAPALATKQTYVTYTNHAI
Outline: (§2)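 CHO cells grown in DMEM GlutaMAX-I, 10% dialyzed FBS, 2.5 g/L L-proline, seeded 26,000/well 24 h before. After a 20 min, 37 °C preincubation in DPBS with 1 mM CaCl2, 1 mM MgCl2, 1 mM IBMX, compound plus 25 µM forskolin was given for 10 min at 37 °C. Stopped with ice-cold sodium acetate pH 6.2, 0.1% Triton X-100, 0.1 mM IBMX; cAMP by radioimmunoassay.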

[3] = target: Metabotropic glutamate receptor 1 (Homo sapiens, UniProt Q13255); assay: Agonist activity at mGlu1 receptor expressed in CHO cells assessed as myo-[2-3H]Inositol turnover by scintillation counting; type: functional, cell-based
Sequence of Metabotropic glutamate receptor 1 (Q13255 whole entry): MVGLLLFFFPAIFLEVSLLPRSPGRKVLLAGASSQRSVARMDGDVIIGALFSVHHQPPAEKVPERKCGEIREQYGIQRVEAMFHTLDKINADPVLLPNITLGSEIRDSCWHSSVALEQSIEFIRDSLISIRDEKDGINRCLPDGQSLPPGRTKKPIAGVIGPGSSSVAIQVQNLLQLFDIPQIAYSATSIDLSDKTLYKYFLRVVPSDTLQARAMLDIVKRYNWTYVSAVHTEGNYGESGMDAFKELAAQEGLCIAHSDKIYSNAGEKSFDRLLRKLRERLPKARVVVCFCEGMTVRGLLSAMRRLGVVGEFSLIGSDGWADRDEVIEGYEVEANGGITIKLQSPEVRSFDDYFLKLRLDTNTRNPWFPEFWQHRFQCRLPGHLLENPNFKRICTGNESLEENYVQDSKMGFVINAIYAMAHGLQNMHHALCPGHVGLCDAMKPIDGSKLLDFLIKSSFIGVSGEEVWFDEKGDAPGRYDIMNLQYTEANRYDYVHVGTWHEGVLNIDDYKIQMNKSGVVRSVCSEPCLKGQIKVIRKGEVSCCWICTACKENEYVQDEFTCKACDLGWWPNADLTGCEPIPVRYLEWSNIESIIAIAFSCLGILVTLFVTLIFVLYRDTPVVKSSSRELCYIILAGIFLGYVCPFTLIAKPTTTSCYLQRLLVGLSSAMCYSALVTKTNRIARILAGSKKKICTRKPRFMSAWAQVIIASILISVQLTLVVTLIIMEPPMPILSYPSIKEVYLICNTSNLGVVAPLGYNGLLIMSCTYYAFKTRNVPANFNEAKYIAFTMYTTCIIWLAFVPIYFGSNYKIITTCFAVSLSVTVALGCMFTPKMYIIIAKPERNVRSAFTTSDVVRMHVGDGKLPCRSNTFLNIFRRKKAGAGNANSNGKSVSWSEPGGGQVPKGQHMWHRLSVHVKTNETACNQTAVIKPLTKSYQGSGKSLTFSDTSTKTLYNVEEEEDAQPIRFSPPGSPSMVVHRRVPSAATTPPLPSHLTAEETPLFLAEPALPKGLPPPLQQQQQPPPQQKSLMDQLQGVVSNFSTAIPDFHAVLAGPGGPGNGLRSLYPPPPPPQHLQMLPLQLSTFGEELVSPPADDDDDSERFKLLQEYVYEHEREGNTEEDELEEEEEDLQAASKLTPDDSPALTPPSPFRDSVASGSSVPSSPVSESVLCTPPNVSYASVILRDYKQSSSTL
Outline: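 CHO cells stably expressing receptor, washed with DPBS, preincubated 30 min at 37 °C in HBSS with 20 mM HEPES, 1 mM CaCl2, 1 mM MgCl2, 0.85 mg/mL LiCl, pH 7.4; compound added for 30 min at 37 °C. Stopped with ice-cold 10 mM formic acid, 30 min at 4 °C. [3H]IP measured with yttrium silicate SPA beads; counts per minute read.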

Rattus norvegicus [4] = assay: Antiallodynic activity against von Frey hair mechanically stimulated neuropathic pain in intrathecally dosed Sprague-Dawley rat assessed as increase of response threshold after 3 hrs; type: functional, organism-based
Outline: (§3)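 Male Sprague-Dawley rats with chronic constriction injury of the left sciatic nerve, dosed 16 days after surgery. Intrathecal dosing under isoflurane, with vehicle as control. Blinded von Frey testing of both hind paws before dosing and at 1, 3 and 24 h. 50% withdrawal threshold in g from a Gaussian integral psychometric fit by maximum likelihood; n = 6.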

Rattus norvegicus [5] = assay: Antiallodynic activity against von Frey hair mechanically stimulated neuropathic pain in Sprague-Dawley rat assessed as increase of response threshold at 250 nmol dosed intrathecally after 24 hrs relative to control; type: functional; conditions: in the assay text read “after 3 hrs” for “after 24 hrs”; outline: as §3
Rattus norvegicus [6] = assay: Antiallodynic activity against von Frey hair mechanically stimulated neuropathic pain in Sprague-Dawley rat assessed as increase of response threshold at 500 nmol dosed intrathecally after 24 hrs; type: functional, organism-based; outline: as §3
[7] = target: T1, Metabotropic glutamate receptor 2 (Homo sapiens, UniProt Q14416); assay: Agonist activity at mGlu2 receptor expressed in CHO cells assessed as inhibition of forskolin-induced increase of cAMP level; type: functional, cell-based; outline: as §2
T1 sequence (Q14416 whole entry): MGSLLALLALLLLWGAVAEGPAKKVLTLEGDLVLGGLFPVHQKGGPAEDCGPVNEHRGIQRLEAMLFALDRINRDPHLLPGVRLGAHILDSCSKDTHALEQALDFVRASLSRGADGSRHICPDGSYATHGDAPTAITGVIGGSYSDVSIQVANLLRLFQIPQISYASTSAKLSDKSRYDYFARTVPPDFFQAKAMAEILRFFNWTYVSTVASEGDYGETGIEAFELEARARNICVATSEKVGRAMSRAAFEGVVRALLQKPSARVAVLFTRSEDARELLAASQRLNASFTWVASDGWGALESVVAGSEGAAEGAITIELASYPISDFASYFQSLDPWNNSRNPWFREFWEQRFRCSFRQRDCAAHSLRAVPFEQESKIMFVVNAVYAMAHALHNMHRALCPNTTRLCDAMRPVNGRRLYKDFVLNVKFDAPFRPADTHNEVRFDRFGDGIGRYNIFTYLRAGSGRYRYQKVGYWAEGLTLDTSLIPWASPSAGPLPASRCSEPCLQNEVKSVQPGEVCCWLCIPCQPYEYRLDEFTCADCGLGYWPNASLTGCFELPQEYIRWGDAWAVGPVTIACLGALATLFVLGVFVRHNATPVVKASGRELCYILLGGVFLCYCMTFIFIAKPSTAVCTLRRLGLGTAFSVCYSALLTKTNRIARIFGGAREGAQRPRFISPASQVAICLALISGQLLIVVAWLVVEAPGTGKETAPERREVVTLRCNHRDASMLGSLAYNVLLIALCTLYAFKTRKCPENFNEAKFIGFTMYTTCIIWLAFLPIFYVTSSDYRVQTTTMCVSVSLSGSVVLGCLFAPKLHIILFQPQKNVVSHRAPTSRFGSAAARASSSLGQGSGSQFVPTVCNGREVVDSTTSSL

Rattus norvegicus [8] = assay: Antiallodynic activity against von Frey hair mechanically stimulated neuropathic pain in Sprague-Dawley rat assessed as increase of response threshold at 50 nmol dosed intrathecally after 24 hrs relative to control; type: functional; conditions: in the assay text read “after 3 hrs” for “after 24 hrs”; outline: as §3
Rattus norvegicus [9] = assay: Antiallodynic activity against von Frey hair mechanically stimulated neuropathic pain in Sprague-Dawley rat assessed as increase of response threshold at 500 nmol dosed intrathecally after 1 hr; type: functional, organism-based; outline: as §3
[10] = Displacement of [3H]KAIN from kainate receptor in Sprague-Dawley rat brain synaptic membranes after 60 mins; type: cell membranes, Membrane; outline: as §1
Rattus norvegicus [11] = assay: Antiallodynic activity against von Frey hair mechanically stimulated neuropathic pain in Sprague-Dawley rat assessed as increase of response threshold at 500 nmol dosed intrathecally after 3 hrs relative to control; type: functional; outline: as §3
[12] = target: T1, Metabotropic glutamate receptor 2; assay: Antagonist activity at mGlu2 receptor expressed in CHO cells assessed as increase of cAMP level; type: functional, cell-based

IC50 [1] [µM]	IC50 (Glutamate NMDA receptor) [µM]	EC50 [2] [µM]	EC50 [3] [µM]	EC50 [7] [µM]	IC50 [10] [µM]	IC50 [12] [µM]	Compound	Activity (Rattus norvegicus [4])	Activity (Rattus norvegicus [5]) [g]	Activity (Rattus norvegicus [6])	Activity (Rattus norvegicus [8]) [g]	Activity (Rattus norvegicus [9])	Activity (Rattus norvegicus [11]) [g]
> 100	> 100	> 100	> 100	0.05	> 100		N[C@H](C(=O)O)[C@@H]1[C@@H](C(=O)O)[C@@H]1C1CC1 (racemic)	Dose-dependent effect	7.5	inactive	5	Active	10
> 100	> 100	> 100	> 100		> 100	62	N[C@H](C(=O)O)[C@@H]1[C@@H](C(=O)O)[C@@H]1C1CCCCC1 (racemic)						
		> 100	> 100	0.01			C[C@H]1[C@H](C(=O)O)[C@H]1[C@H](N)C(=O)O (racemic)						
